Screening data: PubChem, several laboratories
Only some compounds are listed: those with a hit (about 3% of all), similar ones and a draw of the others.
Measles CPE = protection of cells from measles virus. Measles virus-infected cells, CPE protection, absorbance. protection (pct of control), % at 4 µM. hit rate 1.5% among 140,000; in the data active = protection mostly above about 24%, no sharp cut-off; inactive = mostly below about 26%
Yeast lifespan up = yeast lifespan extension. inhibition of the nicotinamide effect, % at 10 µM. hit rate 0.68% among 130,000. S. cerevisiae growth with nicotinamide, OD615; deaD strain in restrictive glucose medium;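 active = inhibition above a set limit, placed 3 SD over the median of all compounds, cut at about 26% in these data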;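 also: 0% = nicotinamide-treated wells and 100% = cells grown without nicotinamide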
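Measured by: optical density (absorbance) at 615 nm; System: modified budding yeast, DeaD strain; Medium: restrictive CSMM-D dextrose medium; Timing: 4 h preincubation then 48 h treatment at 30 °C.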
Yeast growth inh = yeast BB579 growth reduction in restrictive medium. S. cerevisiae BB579 growth, OD615, 48 h. inhibition, % at 10 µM. hit rate 0.51% among 140,000. AID 804;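 active = inhibition above a set limit, 3 SD over the mean compound inhibition, cut at about 44% in these data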
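Test system: Saccharomyces cerevisiae DeaD strain BB579, replicative lifespan model yeast | Buffer or medium: Restrictive CSMM-D medium | Doses: One dose, 10 µM compound with 0.25% DMSO | Incubation: 48 h exposure, 30 °C | Detection: Culture absorbance at 615 nm | Control set: Amphotericin B at 10 µg/mL as positive control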
sEH inhibitor = blocks human soluble epoxide hydrolase activity. P34913. recombinant human sEH enzymatic activity assay. inhibition, % at 2 µM. hit rate 0.34% among 91,000. AID 707; in the data active = inhibition above about 80%
Target sequence (P34913 whole entry, looked up): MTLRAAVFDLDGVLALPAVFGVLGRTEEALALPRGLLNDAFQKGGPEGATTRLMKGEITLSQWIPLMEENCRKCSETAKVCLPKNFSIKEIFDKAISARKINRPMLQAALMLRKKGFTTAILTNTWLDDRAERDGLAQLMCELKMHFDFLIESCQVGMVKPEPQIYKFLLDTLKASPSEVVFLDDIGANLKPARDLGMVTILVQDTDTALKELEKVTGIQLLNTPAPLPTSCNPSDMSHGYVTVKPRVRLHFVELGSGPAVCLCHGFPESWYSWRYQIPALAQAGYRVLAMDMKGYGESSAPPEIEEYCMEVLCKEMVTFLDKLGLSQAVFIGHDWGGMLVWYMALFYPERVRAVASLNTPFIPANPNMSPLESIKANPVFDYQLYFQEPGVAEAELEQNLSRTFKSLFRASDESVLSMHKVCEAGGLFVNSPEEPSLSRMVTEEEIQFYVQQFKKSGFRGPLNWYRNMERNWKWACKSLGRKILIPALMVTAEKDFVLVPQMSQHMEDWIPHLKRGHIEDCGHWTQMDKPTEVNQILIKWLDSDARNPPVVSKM
sdo1 growth = sdo1-depleted yeast growth rescue. S. cerevisiae sdo1-depleted JHY4D growth rescue, OD600 30 h; active compounds read high; pdr5 snq2 efflux-pump mutant strain. z-score at 10 µM. hit rate 0.21% among 140,000;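 active = z-score above 3 at both the 24 hr and the 30 hr optical density reads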;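 also: z-score against mean and SD of all compound wells on the same plate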
sEH act = activators of human soluble epoxide hydrolase; purified human sEH enzymatic activity, activator screen; activation, % at 2 µM; hit rate 0.04% among 91,000; AID 717; in the data active = activation above about 37%
* marks the source's active call; other numbers are inactive results; · = no result given.

SMILES | Measles CPE | Yeast lifespan up | Yeast growth inh | sEH inhibitor | sdo1 growth | sEH act
CC(C)(O)C#Cc1ccc(C(=O)NCc2ccccc2)s1 | · | · | · | -3 | · | 4
Cc1ccc2nc(-c3ccc(NS(=O)(=O)c4ccc(F)cc4)cc3)sc2c1 | 10 | -7 | 91* | · | -1.7 | ·
COC(=O)c1sc2ccccc2c1-n1cccc1C(=O)C(=O)Nc1ccc(OC)cc1 | 7 | 11 | -50 | -22 | -1.3 | 18
O=C(Cc1ccc(Cl)cc1)Nc1ccc(SC(F)F)cc1 | 12 | -2 | -9 | · | -2.2 | ·
O=C(Nc1ccc(Cl)c(Cl)c1)c1ccc(Cn2c(=O)[nH]c3ccsc3c2=O)cc1 | 23* | 6 | -27 | · | -0.85 | ·
COC(=O)[C@@H](NC(=O)NCc1ccccc1Cl)C(C)C | 8 | -6 | -33 | 89* | 0.22 | -89
CCOC(=O)C1=C(CC)OC(N)=C(C#N)C1c1ccc(NC(C)=O)cc1 (stereo not drawn) | 31* | 2 | -38 | · | -0.81 | ·
CC(=O)Oc1ccc(C(=O)Nc2ccccc2C(=O)NCC(C)C)cc1 | 54* | -6 | -18 | · | 0.63 | ·
Cc1ccccc1OCC(=O)N/N=C/c1ccco1 | 45* | -15 | -37 | -4 | 0.05 | 8
O=C(CCSc1ccc(Cl)cc1)c1cccs1 | 35* | -7 | -5 | 2 | 0.94 | -4
CC(C)NS(=O)(=O)c1ccc(NC(=O)C2CC3C=CC2C3)cc1 (stereo not drawn) | 6 | -8 | -29 | 31 | -0.39 | -31
C/C(=N\N=C\c1ccccc1)c1nnn(-c2nonc2N)c1C | 4 | -28 | -19 | -6 | -1.5 | 9
COC(=O)c1cccc(NC(=O)CCSc2ccc(Cl)cc2)c1C | 6 | -5 | -45 | 62 | -0.73 | -62
O=C(COC(=O)C1=Cc2ccccc2OC1)NC1CCCC1 | 8 | -19 | -31 | -1 | 0.58 | 3
Clc1ccc(-n2nnnc2-c2ccccc2)cc1 | 52* | -21 | -1 | · | 0.31 | ·
CC1(C)N(O)CC(c2cccs2)=[N+]1[O-] | 5 | -7 | -7 | · | 0.6 | ·
O=C(Nc1ccccc1Cl)c1ccc(COc2ccc3c(c2)CCC3)cc1 | 5 | 6 | -55 | · | -0.25 | ·
O=C(NCCCn1ccnc1)Nc1cccc2ccccc12 | 26* | · | -31 | -1 | 0.1 | 5
Cn1ncc2c(Nc3ccc(-c4ccccc4)cc3)ncnc21 | 75* | -25 | -43 | · | -1.5 | ·
Cc1ccccc1C(=O)NC1CCN(CC(=O)Nc2c(C)cccc2C)CC1 | 39* | · | -26 | -4 | 0.79 | 4
Cc1c(/C=N/NC(=O)CNc2ccccc2)c2ccccn2c1C(=O)c1ccccc1 | 23* | 1 | 1 | · | -1.1 | ·
O=C(CCc1ccccc1)NNC(=S)NC(=O)c1ccccc1 | 3 | -12 | 69* | 15 | -1.8 | -15
CCOc1ccc(C(=O)N2CCCC2)cc1OC | 33* | -3 | -28 | -3 | 0.75 | 3
O=C(/C=C/c1ccccc1Cl)c1ccccc(=O)c1O | 10 | -11 | 99* | · | -1.1 | ·
CCCCn1c(SCC(=O)Nc2cc(C)on2)nnc1-c1ccco1 | 2 | -7 | -5 | -3 | 0.48 | 1
SMILES | Measles CPE | Yeast lifespan up | Yeast growth inh | sEH inhibitor | sdo1 growth | sEH act
Cc1ccc(-c2cccc(C(=O)NCc3ccccc3)n2)c2ccccc12 | 7 | 3 | -9 | · | -0.18 | ·
Cc1csc(NC(=O)CSc2nnc(C)s2)n1 | 14 | -2 | -21 | · | 1.3 | ·
O=C(Cc1ccccc1)Nc1cc(C(=O)c2ccccc2)ccc1N1CCOCC1 | 2 | -1 | -7 | 0 | -0.99 | 1
CCCn1c(SCC(=O)O)nc2ccccc21 | 16 | -8 | -38 | 1 | 1.3 | -1
COc1ccc(CNC(=O)C2CC(c3ccccc3[N+](=O)[O-])=NO2)cc1 (stereo not drawn) | 36* | -24 | -8 | 6 | 0.14 | -9
Cc1noc(C)c1COc1cccc(C(=O)OCC(=O)NC(=O)c2ccc(OC(F)F)cc2)c1 | 9 | 3 | -9 | · | 0.88 | ·
O=C1/C(=C/c2cccnc2)Oc2cc(OS(=O)(=O)c3ccc(F)cc3)ccc21 | 20 | 0 | -62 | -11 | -1.7 | 10
COC(=O)c1cc2c(C)nn(-c3ccccc3)c2s1 | 6 | -27 | -5 | 5 | -0.82 | -6
CN1CCN(c2nc3c(c(=O)[nH]c(=O)n3C)n2CCCSc2ncccn2)CC1 | 23 | -2 | -33 | · | -0.41 | ·
NNC(=O)C12CC3CC(C1)CC(n1ncnn1)(C3)C2 | 9 | 6 | -18 | · | 1.2 | ·
Cc1ccccc1NC(=O)c1ccc(CN2CCC(Cc3ccccc3)CC2)cc1 | 51* | -15 | -15 | -9 | -0.72 | 7
O=C(CSc1nnnn1-c1ccccc1)Nc1nsc(-c2ccccc2)n1 | 18 | -9 | -27 | 15 | -0.36 | -17
Cc1ccccc1C(=O)OC1OC(=O)C(Cl)=C1N1CCOCC1 (stereo not drawn) | 4 | 0 | -7 | · | 0.68 | ·
COC(=O)c1ccc(OCC(O)CN(CC(C)C)CC(C)C)cc1 (stereo not drawn) | 4 | -10 | -33 | -2 | 0.65 | 3
[O-]C1=N/[N+](=C/c2ccccc2Cl)CC1 | 12 | -10 | -19 | -1 | -0.09 | 2
COc1ccc(CCNC(=O)CN(C)S(=O)(=O)c2cccs2)cc1OC | 36* | -9 | -3 | 12 | 1.4 | -13
O=C(O)CC1SC(=Nc2ccccc2)N(c2ccccc2)C1=O (stereo not drawn) | 51* | -8 | 2 | · | -0.32 | ·
O=C(NC(NC(=O)c1ccccc1)c1ccccc1)c1ccccc1 | 16 | 4 | -64 | 4 | -0.48 | -5
COc1cccc(C2=NOC(C(=O)NCc3ccccc3)C2)c1 (stereo not drawn) | 23* | -20 | -5 | 0 | -0.11 | -1
O=C(O)C1C2C=CC(O2)C1C(=O)NCc1ccccc1Br (stereo not drawn) | 36 | -2 | -16 | -4 | 0.98 | 2
COc1cc(OC)cc(C(=O)NNC(=O)NC2CCCCC2)c1 | 8 | · | -33 | · | 0.72 | ·
CC(C)(C)S(=O)(=O)c1cnc2c(-c3ccc(Cl)cc3)cnn2c1N | 2 | -12 | -62 | 0 | -1.6 | 0
CCOC(=O)N1CCN(Cc2nc(-c3ccc(OC)cc3)no2)CC1 | · | · | · | -5 | · | 4
CC(=NCCc1c(C)[nH]c2ccc(C)cc12)C1=C(O)CC(c2ccccc2)CC1=O (stereo not drawn) | -1 | 58* | -12 | · | -1.1 | ·
CCCCCC(=O)N/N=C/c1cccs1 | 7 | -6 | 2 | 11 | 0.02 | -7
CSc1ccccc1NC(=O)CN(C)CC(=O)Nc1ccc(Cl)cc1F | · | -5 | -22 | · | 1.4 | ·
O=C(/C(=N\Nc1ccccc1)Sc1nnnn1-c1ccccc1)c1ccccc1 | 11 | 30* | -39 | · | -0.49 | ·
Cc1ccccc1C(=O)O/N=C/c1c(N2CCOCC2)n(C)c2ccccc12 | 5 | -31 | 79* | 3 | -2.3 | -1
